# Measured values as given in ChEMBL document CHEMBL1687841, “Molecular analysis of antimicrobial resistance mechanisms in Neisseria gonorrhoeae isolates from Ontario, Canada” (2011).
# What was measured:
# Neisseria gonorrhoeae [1] = test: Antimicrobial activity against Neisseria gonorrhoeae clinical isolates assessed as percent susceptible isolates after 24 hrs by agar dilution method; type: functional
# Neisseria gonorrhoeae [2] = test: Antimicrobial activity against Neisseria gonorrhoeae clinical isolates after 24 hrs by agar dilution method; type: functional
# Neisseria gonorrhoeae [3] = test: Antimicrobial activity against Neisseria gonorrhoeae clinical isolates assessed as percent resistant isolates after 24 hrs by agar dilution method; type: functional
# Neisseria gonorrhoeae [4] = test: microbe, parasite or virus in culture; conditions: 24 h
# Neisseria gonorrhoeae [5] = test: Antimicrobial activity against Neisseria gonorrhoeae clinical isolates harboring porB G120K, A121D mutant gene, PBP2 XXXVI pattern, deletion of nucleotide A from […] promoter, MAST 3596 after 24 hrs by agar dilution method; type: functional
# Outline: (§1)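 Ontario clinical isolates grown on GC agar plus 1% defined growth supplement, 37°C, 5% CO2, 20 to 24 h, subcultured twice before testing. MICs by agar dilution per CLSI guidelines. QC strains: ATCC 49226 and 2008 WHO panel strains F, G, K, L, N, O, P. Genotypes deduced by PCR and sequencing of ponA, penA, porB, mtrR and its promoter.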
# Neisseria gonorrhoeae [6] = test: Antimicrobial activity against Neisseria gonorrhoeae clinical isolates harboring porB G120K, A121D mutant gene, PBP1 L421P mutant gene, PBP2 XXXVIII pattern, deletion of nucleotide A from […] promoter, MAST 3563 after 24 hrs by agar dilution method; type: functional; outline: as §1
# Neisseria gonorrhoeae [7] = test: Antimicrobial activity against Neisseria gonorrhoeae clinical isolates harboring porB A121S mutant gene, PBP1 L421P mutant gene, PBP2 XXXVIII pattern, deletion of nucleotide A from […] promoter, MAST 3116 after 24 hrs by agar dilution method; type: functional; outline: as §1
# Neisseria gonorrhoeae [8] = test: Antimicrobial activity against Neisseria gonorrhoeae clinical isolates harboring porB G120K, A121D mutant gene, PBP1 L421P mutant gene, PBP2 XXXVIII pattern, insertion of nucleotide T from […] promoter, MAST 3158 after 24 hrs by agar dilution method; type: functional; outline: as §1
# Neisseria gonorrhoeae [9] = test: Antimicrobial activity against Neisseria gonorrhoeae clinical isolates harboring porB G120K, A121D mutant gene, PBP1 L421P mutant gene, PBP2 XXXVIII pattern, deletion of nucleotide A from […] promoter, MAST 3570 after 24 hrs by agar dilution method; type: functional; outline: as §1
# Neisseria gonorrhoeae [10] = test: Antimicrobial activity against Neisseria gonorrhoeae clinical isolates harboring porB G120K, A121D mutant gene, PBP1 L421P mutant gene, PBP2 XXXIV pattern, deletion of nucleotide A from […] promoter, MAST 225 after 24 hrs by agar dilution method; type: functional; outline: as §1
# Neisseria gonorrhoeae [11] = test: Antimicrobial activity against Neisseria gonorrhoeae clinical isolates harboring PBP2 XXXV pattern, deletion of nucleotide A from […] promoter, MAST 546 after 24 hrs by agar dilution method; type: functional; outline: as §1
# Neisseria gonorrhoeae [12] = test: Antimicrobial activity against Neisseria gonorrhoeae clinical isolates harboring porB G120K, A121D mutant gene, PBP1 L421P mutant gene, PBP2 XXXVIII pattern, deletion of nucleotide A from […] promoter, MAST 3158 after 24 hrs by agar dilution method; type: functional; outline: as §1
# Neisseria gonorrhoeae [13] = test: Antimicrobial activity against Neisseria gonorrhoeae clinical isolates harboring PBP2 XXXVIII pattern, deletion of nucleotide A from […] promoter, MAST 3553 after 24 hrs by agar dilution method; type: functional; outline: as §1
# Neisseria gonorrhoeae [14] = test: Antimicrobial activity against Neisseria gonorrhoeae clinical isolates harboring porB G120K, A121D mutant gene, PBP2 XXXVIII pattern, deletion of nucleotide A from […] promoter, MAST 3158 after 24 hrs by agar dilution method; type: functional; outline: as §1
# Neisseria gonorrhoeae [15] = test: Antimicrobial activity against Neisseria gonorrhoeae clinical isolates harboring PBP1 L421P mutant gene, PBP2 XXXVII pattern, deletion of nucleotide A from […] promoter, MtrR G45D mutant MAST 299 after 24 hrs by agar dilution method; type: functional; outline: as §1
# Neisseria gonorrhoeae [16] = test: Antimicrobial activity against Neisseria gonorrhoeae clinical isolates harboring PBP2 XXXIV pattern, MAST 51 after 24 hrs by agar dilution method; type: functional; outline: as §1
SMILES,Activity (Neisseria gonorrhoeae [1]) [%],MIC (Neisseria gonorrhoeae [2]) [µg/mL],MIC50 (Neisseria gonorrhoeae [2]) [µg/mL],MIC90 (Neisseria gonorrhoeae [2]) [µg/mL],Activity (Neisseria gonorrhoeae [3]) [%],MIC (Neisseria gonorrhoeae [4]) [µg/mL],MIC (Neisseria gonorrhoeae [5]) [µg/mL],MIC (Neisseria gonorrhoeae [6]) [µg/mL],MIC (Neisseria gonorrhoeae [7]) [µg/mL],MIC (Neisseria gonorrhoeae [8]) [µg/mL],MIC (Neisseria gonorrhoeae [9]) [µg/mL],MIC (Neisseria gonorrhoeae [10]) [µg/mL],MIC (Neisseria gonorrhoeae [11]) [µg/mL],MIC (Neisseria gonorrhoeae [12]) [µg/mL],MIC (Neisseria gonorrhoeae [13]) [µg/mL],MIC (Neisseria gonorrhoeae [14]) [µg/mL],MIC (Neisseria gonorrhoeae [15]) [µg/mL],MIC (Neisseria gonorrhoeae [16]) [µg/mL]
CC[C@H]1OC(=O)[C@H](C)[C@@H](O[C@H]2C[C@@](C)(OC)[C@@H](O)[C@H](C)O2)[C@H](C)[C@@H](O[C@@H]2O[C@H](C)C[C@H](N(C)C)[C@H]2O)[C@](C)(O)C[C@@H](C)C(=O)[C@H](C)[C@@H](O)[C@]1(C)O [ERYTHROMYCIN],77.2,≤ 1,≤ 1,2,22.8,,,,,,,,,,,,,
CC[C@H]1OC(=O)[C@H](C)[C@@H](O[C@H]2C[C@@](C)(OC)[C@@H](O)[C@H](C)O2)[C@H](C)[C@@H](O[C@@H]2O[C@H](C)C[C@H](N(C)C)[C@H]2O)[C@](C)(O)C[C@@H](C)CN(C)[C@H](C)[C@@H](O)[C@]1(C)O [AZITHROMYCIN],,,,,,0.25,,,,,,,,,,,,
CN[C@@H]1[C@H](O)[C@H](NC)[C@H]2O[C@@]3(O)C(=O)C[C@@H](C)O[C@H]3O[C@@H]2[C@H]1O [SPECTINOMYCIN],100,,≤ 32,≤ 32,0,,,,,,,,,,,,,
CC1(C)S[C@@H]2[C@H](NC(=O)Cc3ccccc3)C(=O)N2[C@H]1C(=O)O [PENICILLIN G],10.7,,0.25,2,12.1,,0.5,1,2,1,2,2,1,1,0.5,1,2,1
C=CC1=C(C(=O)O)N2C(=O)[C@@H](NC(=O)/C(=N\OCC(=O)O)c3csc(N)n3)[C@H]2SC1 [CEFIXIME],100,,≤ 0.03,≤ 0.03,0,,0.125,0.125,0.125,0.125,0.125,0.25,0.125,0.125,0.125,0.25,0.25,0.125
CN(C)[C@@H]1C(O)=C(C(N)=O)C(=O)[C@@]2(O)C(O)=C3C(=O)c4c(O)cccc4[C@@](C)(O)[C@H]3C[C@@H]12 [TETRACYCLINE],27.5,,0.5,2,25.5,,,,,,,,,,,,,
CO/N=C(\C(=O)N[C@@H]1C(=O)N2C(C(=O)O)=C(CSc3nc(=O)c(O)nn3C)CS[C@H]12)c1csc(N)n1 [CEFTRIAXONE],100,,≤ 0.03,≤ 0.06,0,,0.125,0.063,0.063,0.063,0.063,0.125,0.125,0.063,0.032,0.125,0.125,0.063
